Results as given in ChEMBL document CHEMBL1143029, “Heme oxygenase inhibition by 2-oxy-substituted 1-(1H-imidazol-1-yl)-4-phenylbutanes: effect of halogen substitution in the phenyl ring” (Bioorg Med Chem, 2007).

What was measured:
[1] = organism: Rattus norvegicus; assay: Selectivity index, ratio of IC50 for Sprague-Dawley rat brain HO2 to IC50 for Sprague-Dawley rat spleen HO1; type: tissue-based
In short: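 Ratio of IC50(HO-2) to IC50(HO-1). HO-2 comes from Sprague-Dawley rat brain microsomes and HO-1 from spleen microsomes. Both were assayed identically: methemalbumin substrate, 10 min inhibitor pre-incubation at 37 °C, 15 min reaction with 1 mM NADPH, and CO measured by GC. Each IC50 was derived from sigmoidal dose–response fits of percent-control activity.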

[2] = biological target: T1, Heme oxygenase 2 (Rattus norvegicus) (UniProt P23711); assay: Inhibition of Sprague-Dawley rat brain microsome HO2 at 100 uM relative to control
T1 sequence (whole entry): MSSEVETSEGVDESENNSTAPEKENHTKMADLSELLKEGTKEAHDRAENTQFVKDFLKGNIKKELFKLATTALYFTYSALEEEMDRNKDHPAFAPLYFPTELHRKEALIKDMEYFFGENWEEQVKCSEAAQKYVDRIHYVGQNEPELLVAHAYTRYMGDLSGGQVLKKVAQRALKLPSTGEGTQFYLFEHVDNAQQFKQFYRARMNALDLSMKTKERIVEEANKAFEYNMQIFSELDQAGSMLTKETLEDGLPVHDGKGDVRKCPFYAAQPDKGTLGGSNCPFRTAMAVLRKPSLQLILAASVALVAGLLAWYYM
In short: (§1)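 Spleen (HO-1) or brain (HO-2) microsomes from Sprague-Dawley rats, at 1 mg/mL protein in 100 mM phosphate buffer pH 7.4 with methemalbumin (heme–albumin) as substrate. Inhibitor hydrochloride pre-incubated 10 min at 37 °C, then 1 mM NADPH added for 15 min at 37 °C. Stopped by freezing on dry ice. CO formed measured by gas chromatography; activity given as percent of no-inhibitor control.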

[3] = biological target: T1, Heme oxygenase 2 (Rattus norvegicus); assay: Inhibition of Sprague-Dawley rat brain microsome HO2 at 0.1 uM relative to control; in short: as §1
[4] = biological target: T2, Heme oxygenase 1 (Rattus norvegicus) (UniProt P06762); conditions: Sprague-Dawley, Spleen, Microsome, 100 uM
T2 sequence (whole entry): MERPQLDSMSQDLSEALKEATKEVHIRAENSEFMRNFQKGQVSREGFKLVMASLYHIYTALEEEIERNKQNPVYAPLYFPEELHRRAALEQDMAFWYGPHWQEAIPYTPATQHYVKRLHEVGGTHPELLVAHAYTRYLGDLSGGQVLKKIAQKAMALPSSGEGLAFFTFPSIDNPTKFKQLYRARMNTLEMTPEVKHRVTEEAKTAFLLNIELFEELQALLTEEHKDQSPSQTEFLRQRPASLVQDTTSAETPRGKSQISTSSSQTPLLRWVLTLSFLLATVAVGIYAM

[5] = biological target: T2, Heme oxygenase 1 (Rattus norvegicus); assay: Inhibition of Sprague-Dawley rat spleen microsome HO1 at 0.1 uM relative to control; type: microsomes; in short: as §1
[6] = biological target: T3, Heme oxygenase 1 (Rattus norvegicus, UniProt P06762); assay: Inhibition of Sprague-Dawley rat spleen microsome HO1; type: microsomes
T3 sequence (P06762 whole entry): T2 sequence (whole entry)

[7] = biological target: T4, Heme oxygenase 2 (Rattus norvegicus, UniProt P23711); assay: Inhibition of Sprague-Dawley rat brain microsome HO2
T4 sequence (P23711 whole entry): T1 sequence (whole entry)

[8] = biological target: T2, Heme oxygenase 1 (Rattus norvegicus); assay: Inhibition of Sprague-Dawley rat spleen microsome HO1 at 0.01 uM relative to control; type: microsomes

inhibition [2] [%]	IC50 [6] [µM]	IC50 [7] [µM]	SMILES	Ratio IC50 [1]	further results
60	–	–	O=C(CCc1ccc(I)cc1)Cn1ccnc1	16.4	inhibition [3]: 10%; inhibition [4]: 80%; inhibition [5]: 44%
–	6.2	–	OC(CCc1ccccc1)Cn1ccnc1 (stereo not given)	2.6	–
–	–	1.8	OC(CCc1ccc(I)cc1)Cn1ccnc1 (stereo not given)	–	–
–	–	> 100	c1ccc(CCC2(Cn3ccnc3)OCCO2)cc1	–	–
–	3.7	> 100	Ic1ccc(CCC2(Cn3ccnc3)OCCO2)cc1	> 27	–
60	–	9.5	O=C(CCc1ccc(Br)cc1)Cn1ccnc1	–	–
–	–	–	OC(CCc1ccc(Br)cc1)Cn1ccnc1 (stereo not given)	–	inhibition [8]: 8%; inhibition [5]: 55%
–	–	> 100	Brc1ccc(CCC2(Cn3ccnc3)OCCO2)cc1	> 52.6	–
90	–	–	OC(CCc1ccc(Cl)cc1)Cn1ccnc1 (stereo not given)	8	–
–	3.8	> 100	Fc1ccc(CCC2(Cn3ccnc3)OCCO2)cc1	> 26.3	–
60	–	–	O=C(CCc1ccccc1)Cn1ccnc1	–	inhibition [4]: 80%
60	–	1.9	O=C(CCc1ccc(F)cc1)Cn1ccnc1	1.4	inhibition [3]: 10%; inhibition [4]: 80%

SMILES	inhibition [2] [%]	IC50 [6] [µM]	IC50 [7] [µM]	Ratio IC50 [1]	further results
Clc1ccc(CCC2(Cn3ccnc3)OCCO2)cc1	–	4.3	–	> 23.2	–
Nc1ccc(SC[C@@H]2CO[C@](CCc3ccc(Cl)cc3)(Cn3ccnc3)O2)cc1 [AZALANSTAT]	–	5.3	24.5	4.6	–
